In assay [1] the target is T1, Adenosine receptor A3 (Homo sapiens, UniProt P0DMS8).
T1 sequence (P0DMS8 whole entry): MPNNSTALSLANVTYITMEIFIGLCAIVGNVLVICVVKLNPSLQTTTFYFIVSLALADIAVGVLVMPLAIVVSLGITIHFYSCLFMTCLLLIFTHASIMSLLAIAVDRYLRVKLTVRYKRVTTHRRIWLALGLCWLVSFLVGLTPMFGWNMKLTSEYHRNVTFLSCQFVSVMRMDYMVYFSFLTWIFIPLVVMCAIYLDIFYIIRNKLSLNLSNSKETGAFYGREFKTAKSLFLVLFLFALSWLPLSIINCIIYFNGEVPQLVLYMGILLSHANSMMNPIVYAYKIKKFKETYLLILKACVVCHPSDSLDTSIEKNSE
Nature of the assay: Displacement of [3H]HEMADO from human adenosine A3 receptor expressed in CHO cells by Top Count analysis. It is filed as cell-based. The gist of the method: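 Competition against [3H]HEMADO binding at hA3 receptor in CHO cells, 3 h at room temperature; nonspecific binding defined with 100 µM R-PIA.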
For orientation: In a radioligand displacement assay an active substance lowers the binding of a labelled ligand.

The species entered for assay [2] is Homo sapiens. Nature of the assay: Selectivity ratio of Ki for human adenosine A2A receptor to Ki for human adenosine A3 receptor.
The target of assay [3] is Adenosine receptor A2a (Homo sapiens, UniProt P29274). Nature of the assay: Displacement of [3H]NECA from human adenosine A2A receptor expressed in CHO cells by Top Count analysis. It is filed as cell-based.
Adenosine receptor A2a, sequence (P29274 whole entry): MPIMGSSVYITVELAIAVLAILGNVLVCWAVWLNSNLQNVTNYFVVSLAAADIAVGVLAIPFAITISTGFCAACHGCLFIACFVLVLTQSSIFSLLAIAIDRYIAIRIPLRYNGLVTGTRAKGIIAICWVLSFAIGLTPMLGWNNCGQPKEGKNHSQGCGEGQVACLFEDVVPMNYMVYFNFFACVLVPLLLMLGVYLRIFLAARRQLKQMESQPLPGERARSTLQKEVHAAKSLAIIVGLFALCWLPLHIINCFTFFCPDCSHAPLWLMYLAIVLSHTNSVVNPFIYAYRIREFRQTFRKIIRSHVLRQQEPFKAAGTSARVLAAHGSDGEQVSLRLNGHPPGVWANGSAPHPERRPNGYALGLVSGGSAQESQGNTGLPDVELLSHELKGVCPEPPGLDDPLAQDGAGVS
Assay [4] concerns the target T2, Adenosine receptor A2b (Homo sapiens, UniProt P29275).
T2 sequence (P29275 whole entry): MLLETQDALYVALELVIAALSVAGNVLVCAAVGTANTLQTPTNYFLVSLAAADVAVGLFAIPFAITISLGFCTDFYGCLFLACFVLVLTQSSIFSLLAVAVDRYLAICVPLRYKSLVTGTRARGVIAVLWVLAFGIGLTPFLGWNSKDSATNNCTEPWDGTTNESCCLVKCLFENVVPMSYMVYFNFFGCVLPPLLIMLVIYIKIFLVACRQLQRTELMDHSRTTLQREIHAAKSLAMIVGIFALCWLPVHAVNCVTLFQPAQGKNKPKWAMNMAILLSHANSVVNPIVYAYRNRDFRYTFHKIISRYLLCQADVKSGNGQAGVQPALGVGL
Nature of the assay: Antagonist activity at human adenosine A2B receptor expressed in CHO cells assessed as inhibition of NECA-induced adenylyl cyclase activity. It is filed as functional, cell-based. The gist of the method: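 Membranes from CHO cells transfected with hA2B receptor incubated 20 min with 100 nM NECA, 150,000 cpm [α-32P]ATP and varying antagonist concentrations, in mixture lacking EGTA and NaCl. Ki derived from concentration-dependent inhibition of NECA-stimulated adenylyl cyclase activity; n = 3–6.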

In assay [5] the target is Adenosine receptors; A1 & A3 (Homo sapiens) (UniProt P30542+P0DMS8). Nature of the assay: Selectivity ratio of Ki for human adenosine A1 receptor to Ki for human adenosine A3 receptor.
For assay [6], the target named is T3, Adenosine receptor A1 (Homo sapiens, UniProt P30542).
T3 sequence (P30542 whole entry): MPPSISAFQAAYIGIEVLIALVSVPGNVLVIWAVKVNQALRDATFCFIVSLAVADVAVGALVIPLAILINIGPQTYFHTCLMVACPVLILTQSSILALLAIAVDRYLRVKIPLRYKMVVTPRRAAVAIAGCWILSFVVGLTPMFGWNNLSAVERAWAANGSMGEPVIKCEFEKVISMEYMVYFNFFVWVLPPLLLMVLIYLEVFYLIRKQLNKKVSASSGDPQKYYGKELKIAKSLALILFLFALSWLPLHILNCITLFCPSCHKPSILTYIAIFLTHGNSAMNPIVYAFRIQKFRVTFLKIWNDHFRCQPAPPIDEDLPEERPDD
Nature of the assay: Displacement of [3H]CCPA from human adenosine A1 receptor expressed in CHO cells by Top Count analysis. Type of assay: cell-based. The gist of the method:
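Tritiated-radioligand competition binding at hA1 receptor, 3 h at room temperature; nonspecific binding with 1 mM theophylline. Separation by GF/B glass-fibre filtration, filter radioactivity counted by scintillation (57% efficiency). Ki from competition curves by nonlinear curve fitting.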

Turning to `CCOC(=O)c1nc(N)nc2nn(CCc3ccccc3)cc12`, the inhibition constant Ki – broadly, a dissociation constant, usually derived from enzyme kinetics or from competition with a known ligand – in assay [1] was found to be 18.1 µM; in assay [3] it was 4.8 µM; in assay [4], 60 µM; in assay [6], 3.5 µM. Also, the Ratio Ki was found to be 0.26 in assay [2] and 0.19 in assay [5].
As for `CCOC(=O)c1nc(N(C(=O)c2ccccc2)C(=O)c2ccccc2)nc2nn(C(C)C)cc12`, the inhibition constant (Ki) in assay [1] was 5.4 µM; in assay [3], > 100 µM; in assay [4] it was > 20 µM; in assay [6], 17.7 µM. Further, the figures for the Ratio Ki in assay [2] and in assay [5] were > 18.5 and 3.2, respectively.
For `CCOC(=O)c1nc(N)nc2nn(C)cc12`, the inhibition constant (Ki) in assay [1] was 0.9 µM; in assay [3], 2 µM; in assay [4], > 20 µM; in assay [6], 8.8 µM. Moreover, the Ratio Ki stood at 2.2 in assay [2] and 9.7 in assay [5].
Take `CCOC(=O)c1nc(NC(=O)c2ccccc2)nc2nn(C)cc12`: the Ki in assay [1] is > 100 µM; in assay [3] it was 16.1 µM; in assay [4] it was > 20 µM; in assay [6], 14 µM. Also, the values for the Ratio Ki in assay [2] and in assay [5] were < 0.16 and < 0.14, respectively.
In the case of `CCOC(=O)c1nc(N(C(=O)c2ccc(Br)cc2)C(=O)c2ccc(Br)cc2)nc2nn(C)cc12`, the Ki in assay [1] is 2.9 µM; in assay [3], > 100 µM; in assay [4], > 20 µM; in assay [6], > 100 µM. In addition, the Ratio Ki in assay [2] and in assay [5] was > 34 in each case.
Regarding `CCOC(=O)c1nc(NC(=O)c2ccccc2)nc2nn(CCc3ccccc3)cc12`, the Ki is 12.2 µM in assay [1], 3.7 µM in assay [3], > 10 µM in assay [4] and 5.1 µM in assay [6]. Also, the Ratio Ki in assay [2] was 0.3; in assay [5], 0.41.
With `CCOC(=O)c1nc(N)nc2nn(C(C)C)cc12`, the Ki in assay [1] is 14 µM; in assay [3] it was 2.6 µM; in assay [4], > 10 µM; in assay [6] it was 0.9 µM. The Ratio Ki in assay [2] is 0.18; in assay [5], 0.06.
Take `Cn1cc2c(C(N)=O)nc(N)nc2n1`: the Ki in assay [1] is > 100 µM; in assay [3] it was 3 µM; in assay [4], > 20 µM; in assay [6] it was 10.2 µM.
As for `CC(C)n1cc2c(C(N)=O)nc(N)nc2n1`, the Ki in assay [1] was > 100 µM; in assay [3], 9.2 µM; in assay [4], > 20 µM; in assay [6] it was 8.2 µM.
With `CCOC(=O)c1nc(NC(=O)c2ccc(C(F)(F)F)cc2)nc2nn(CCc3ccccc3)cc12`, the Ki in assay [1] is 5.8 µM; in assay [3] it was 7.5 µM; in assay [4], > 20 µM; in assay [6] it was 2.5 µM. Besides, the Ratio Ki is 1.3 in assay [2] and 0.5 in assay [5].
For `CCOC(=O)c1nc(NC(=O)c2ccc(F)cc2)nc2nn(C)cc12`, the inhibition constant Ki in assay [1] is > 100 µM; in assay [3], 11.5 µM; in assay [4] it was > 20 µM; in assay [6] it was > 100 µM. Further, the Ratio Ki in assay [2] is < 0.14.
As to `CCOC(=O)c1nc(NC(=O)c2ccc(C)cc2)nc2nn(C)cc12`, the Ki was 100 µM in assay [1], 11.8 µM in assay [3], > 20 µM in assay [4] and > 100 µM in assay [6]. Besides, the Ratio Ki in assay [2] is 0.12; in assay [5] it was > 1.
As to `CCOC(=O)c1nc(NC(=O)Cc2ccccc2)nc2nn(C)cc12`, the inhibition constant (Ki) in assay [1] is 14.6 µM; in assay [3], 7.3 µM; in assay [4], > 20 µM; in assay [6], 5.9 µM. Also, the results for the Ratio Ki in assay [2] and in assay [5] were 0.5 and 0.4, respectively.
For `CCOC(=O)c1nc(NC(=O)c2ccc(F)cc2)nc2nn(CC(C)(C)C)cc12`, the Ki is 4.3 µM in assay [1], 5.7 µM in assay [3], > 20 µM in assay [4] and 2.7 µM in assay [6]. Besides, the Ratio Ki is 1.3 in assay [2] and 0.62 in assay [5].
For the compound `CCOC(=O)c1nc(NC(=O)c2ccc(C(F)(F)F)cc2)nc2nn(C(C)C)cc12`, the Ki in assay [1] was > 100 µM; in assay [3] it was > 100 µM; in assay [4], > 20 µM; in assay [6] it was > 100 µM.
Regarding `CCOC(=O)c1nc(N(C(=O)c2ccccc2)C(=O)c2ccccc2)nc2nn(C)cc12`, the Ki in assay [1] is > 100 µM; in assay [3], > 100 µM; in assay [4], > 20 µM; in assay [6] it was > 100 µM.
In the case of `CCOC(=O)c1nc(NC(=O)Cc2ccccc2)nc2nn(CCc3ccccc3)cc12`, the inhibitory constant (Ki) is 10.4 µM in assay [1], 2.4 µM in assay [3], > 10 µM in assay [4] and 0.6 µM in assay [6]. The Ratio Ki in assay [2] came out at 0.2; in assay [5], 0.05.
Consider `CCOC(=O)c1nc(NC(=O)c2ccccc2)nc2nn(C(C)C)cc12`, for which the inhibitory constant (Ki) is 8.6 µM in assay [1], 3.3 µM in assay [3], > 10 µM in assay [4] and 4.3 µM in assay [6]. Further, the Ratio Ki was 0.4 in assay [2] and 0.5 in assay [5].
With `CCOC(=O)c1nc(NC(=O)c2ccc(Br)cc2)nc2nn(CCc3ccccc3)cc12`, the Ki in assay [1] was 3.6 µM; in assay [3], 4.2 µM; in assay [4] it was > 20 µM; in assay [6] it was 2.6 µM. Also, the Ratio Ki in assay [2] came out at 1.2; in assay [5], 0.72.
Regarding `CCOC(=O)c1nc(N(C(=O)c2ccc(F)c(F)c2)C(=O)c2ccc(F)c(F)c2)nc2nn(C)cc12`, the inhibitory constant (Ki) in assay [1] was > 100 µM; in assay [3] it was > 100 µM; in assay [4] it was > 20 µM; in assay [6], > 100 µM.
Regarding `CCOC(=O)c1nc(NC(=O)c2ccc(F)cc2)nc2nn(CCc3ccccc3)cc12`, the Ki was 6.8 µM in assay [1], 6.1 µM in assay [3], > 20 µM in assay [4] and 5 µM in assay [6]. Moreover, the Ratio Ki in assay [2] was 0.8; in assay [5], 0.73.
Regarding `CCOC(=O)c1nc(NC(=O)c2ccc(F)cc2)nc2nn(C(C)C)cc12`, the inhibition constant Ki was 5.7 µM in assay [1], 2.8 µM in assay [3], > 20 µM in assay [4] and 2.8 µM in assay [6]. Moreover, the Ratio Ki in assay [2] and in assay [5] was 0.5 throughout.
For the compound `CCOC(=O)c1nc(N(C(=O)c2ccccc2)C(=O)c2ccccc2)nc2nn(CCc3ccccc3)cc12`, the inhibition constant (Ki) in assay [1] is > 100 µM; in assay [3], > 100 µM; in assay [4], > 20 µM; in assay [6], > 100 µM.
For the compound `NC(=O)c1nc(N)nc2nn(CCc3ccccc3)cc12`, the inhibition constant (Ki) in assay [1] is 32.9 µM; in assay [3], 15.7 µM; in assay [4] it was > 20 µM; in assay [6] it was 40.2 µM. Besides, the figures for the Ratio Ki in assay [2] and in assay [5] were 0.47 and 1.2, respectively.
With `CCOC(=O)c1nc(NC(=O)c2ccc(Cl)c(Cl)c2)nc2nn(CCc3ccccc3)cc12`, the Ki is 2.2 µM in assay [1], > 100 µM in assay [3], > 20 µM in assay [4] and > 100 µM in assay [6]. Moreover, the Ratio Ki in assay [2] and in assay [5] was > 46 throughout.
In the case of `CCOC(=O)c1nc(NC(=O)c2ccc(C(F)(F)F)cc2)nc2nn(C)cc12`, the Ki is > 100 µM in assay [1], > 100 µM in assay [3], > 20 µM in assay [4] and > 100 µM in assay [6].
Regarding `CCOC(=O)c1nc(NC(=O)Cc2ccccc2)nc2nn(CC(C)(C)C)cc12`, the Ki is 4.3 µM in assay [1], 5.7 µM in assay [3], > 20 µM in assay [4] and 2.7 µM in assay [6]. The Ratio Ki in assay [2] came to 1.3; in assay [5], 0.62.
With `CCOC(=O)c1nc(NC(=O)c2ccc(C)cc2)nc2nn(C(C)C)cc12`, the inhibition constant (Ki) is 28 µM in assay [1], 2.3 µM in assay [3], > 20 µM in assay [4] and 0.7 µM in assay [6]. The Ratio Ki in assay [2] is 0.1; in assay [5] it was 0.02.

(Values after ChEMBL document CHEMBL3407439, “A facile and novel synthesis of N(2)-, C(6)-substituted pyrazolo[3,4-d]pyrimidine-4 carboxylate derivatives as adenosine receptor antagonists” (Eur J Med Chem, 2015).)
